# Measured values from ChEMBL document CHEMBL2401640, “In search of flavivirus inhibitors: evaluation of different tritylated nucleoside analogues” (Eur J Med Chem, 2013).
# Legend:
# [1] = Selectivity index, ratio of CC50 for african green monkey Vero cells to EC50 for YFV 17D
# Method in brief: (§1)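 Vero-B cells (ATCC CCL-81), grown in MEM with 10% FCS, seeded at 2 x 10⁴ cells/well in 2% FCS medium and left to adhere overnight. Infected with 100 CCID₅₀ of YFV-17D vaccine strain (one passage in Vero-B), then serial compound dilutions added. After one week, fixed with ethanol and stained with methylene blue. EC₅₀ for CPE inhibition and CC₅₀ from uninfected parallel cultures, both read visually.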
# Yellow fever virus = test: Antiviral activity against YFV 17D infected in african green monkey Vero cells assessed as inhibition of virus-induced cytopathic effect after 1 week; type: functional, cell-based; details: 168 h; method in brief: as §1
# dengue virus type 2 = test: Antiviral activity against DENV serotype 2 NGC infected in mosquito C6/36 cells assessed as inhibition of virus-induced cytopathic effect after 1 week; type: functional, organism-based; details: C6/36, 168 h
# [2] = Cytotoxicity against african green monkey Vero cells after 1 week; type: cell-based; details: chlorocebus sabaeus
# Method in brief: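 Vero-B cells in MEM with 2% FCS, seeded at 7 x 10³ (DENV assay) or 2 x 10⁴ (YFV assay) cells/well and left to adhere overnight. Serial compound dilutions were added without virus and incubated one week. Cells were ethanol-fixed and stained with 1% methylene blue. CC50, the concentration inhibiting cell growth by 50%, was determined visually.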
# [3] = Selectivity index, ratio of CC50 for mosquito C6/36 cells to EC50 for DENV serotype 2 NGC
# [4] = Cytotoxicity against mosquito C6/36 cells after 1 week; type: cell-based; details: aedes albopictus
SMILES,Ratio CC50/EC50 [1],EC50 (Yellow fever virus) [µM],EC50 (dengue virus type 2) [µM],CC50 at 168 h [2] [µM],Ratio CC50/EC50 [3],CC50 at 168 h [4] [µM]
O=c1ccn([C@@H]2O[C@H](COC(c3ccccc3)(c3ccccc3)c3ccccc3)[C@@H](O)[C@H]2O)c(=O)[nH]1,4.5,4,6,18,1.67,10
O=c1ccn([C@@H]2O[C@H](COC(c3ccccc3)(c3ccccc3)c3ccccc3)[C@@H](OC(c3ccccc3)(c3ccccc3)c3ccccc3)[C@H]2O)c(=O)[nH]1,>85,1,1.75,> 85,>5,> 10
O=c1ccn([C@@H]2O[C@H](COC(c3ccccc3)(c3ccccc3)c3ccccc3)[C@@H](O)[C@H]2OC(c2ccccc2)(c2ccccc2)c2ccccc2)c(=O)[nH]1,>80,1.2,30,> 100,>3,> 100
O=c1ccn([C@@H]2O[C@H](CO)[C@@H](O)[C@H]2OC(c2ccccc2)(c2ccccc2)c2ccccc2)c(=O)[nH]1,1.4,25,,35,,40
O=c1ccn([C@@H]2O[C@H](CO)[C@@H](OC(c3ccccc3)(c3ccccc3)c3ccccc3)[C@H]2O)c(=O)[nH]1,1.8,10,,18,,18
O=c1ccn([C@H]2C[C@H](OC(c3ccccc3)(c3ccccc3)c3ccccc3)[C@@H](COC(c3ccccc3)(c3ccccc3)c3ccccc3)O2)c(=O)[nH]1,>70,0.9,3.7,> 65,>17,> 65
O=c1ccn([C@H]2C[C@H](OC(c3ccccc3)(c3ccccc3)c3ccccc3)[C@@H](CO)O2)c(=O)[nH]1,2.7,1.5,,4,,5
Cc1cn([C@H]2C[C@H](OC(c3ccccc3)(c3ccccc3)c3ccccc3)[C@@H](COC(c3ccccc3)(c3ccccc3)c3ccccc3)O2)c(=O)[nH]c1=O,7,10,,70,,35
Cc1cn([C@H]2C[C@H](O)[C@@H](COC(c3ccccc3)(c3ccccc3)c3ccccc3)O2)c(=O)[nH]c1=O,,,,8,,4
Cc1cn([C@H]2C[C@H](OC(c3ccccc3)(c3ccccc3)c3ccccc3)[C@@H](CO)O2)c(=O)[nH]c1=O,1.8,10,,18,,10
O=c1[nH]c(=O)n([C@@H]2O[C@H](COC(c3ccccc3)(c3ccccc3)c3ccccc3)[C@@H](O)[C@H]2O)cc1Cl,2.5,2,,5,,5
O=c1[nH]c(=O)n([C@@H]2O[C@H](COC(c3ccccc3)(c3ccccc3)c3ccccc3)[C@@H](OC(c3ccccc3)(c3ccccc3)c3ccccc3)[C@H]2O)cc1Cl,2.9,0.7,,2,,1
O=c1[nH]c(=O)n([C@@H]2O[C@H](COC(c3ccccc3)(c3ccccc3)c3ccccc3)[C@@H](O)[C@H]2OC(c2ccccc2)(c2ccccc2)c2ccccc2)cc1Cl,>90,0.75,17,> 70,1.75,30
O=c1[nH]c(=O)n([C@@H]2O[C@H](CO)[C@@H](O)[C@H]2OC(c2ccccc2)(c2ccccc2)c2ccccc2)cc1Cl,2,15,,30,,30
O=c1[nH]cnc2c1ncn2[C@@H]1O[C@H](COC(c2ccccc2)(c2ccccc2)c2ccccc2)[C@@H](OC(c2ccccc2)(c2ccccc2)c2ccccc2)[C@H]1O,>40,< 0.4,1.5,10,6.6,10
O=c1[nH]cnc2c1ncn2[C@@H]1O[C@H](COC(c2ccccc2)(c2ccccc2)c2ccccc2)[C@@H](O)[C@H]1OC(c1ccccc1)(c1ccccc1)c1ccccc1,,,,10,,6
Oc1ncnc2c1ncn2[C@@H]1O[C@H](COC(c2ccccc2)(c2ccccc2)c2ccccc2)[C@@H](O)[C@H]1O,,,,30,,30
O=c1ccn([C@H]2C[C@H](O)[C@@H](COC(c3ccccc3)(c3ccccc3)c3ccccc3)O2)c(=O)[nH]1,1.7,3,,5,,8
